Assay results: ChEMBL document CHEMBL6096643 (Bioorg Med Chem, 2024)
Active and inactive are the calls of the source. The rule behind the calls is not given here.

Key:
[1] = Inhibition of bovine brain tubulin polymerization preincubated for 15 mins followed by GTP addition and measured after 20 mins; parameters: species or system Bos taurus
[2] = test system: MCF7; assay: Antiproliferative activity against human MCF7 cells assessed as cell growth inhibition measured after 48 hrs by sulforhodamine B assay; format: functional, cell-based; conditions: MCF7, 48 h
Method in brief: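 MCF-7 cells grown 24 h without drug, then 48 h with varying compound concentrations. Total cell protein measured by sulforhodamine B assay; IC50 for growth inhibition derived.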

[3] = molecular target: T1, Tubulin (Homo sapiens) (UniProt P68371+Q9H4B7+P0DPH7+P68366+Q13509+Q71U36+P04350+Q3ZCM7+P07437+P68363+Q9BQE3+Q6PEY2+Q13885+Q9BVA1+Q9BUF5); assay: Inhibition of [3H]colchicine binding to tubulin (unknown origin) at 5 uM relative to control; format: protein-complex assay
Method in brief: (§1)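 Tubulin at 1.0 μM (0.1 mg/mL), [3H]colchicine at 5.0 μM, compounds at 5 or 50 μM. Bound colchicine measured by DEAE-cellulose filter method; triplicate experiments.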

[4] = molecular target: T1, Tubulin (Homo sapiens); assay: Inhibition of [3H]colchicine binding to tubulin (unknown origin) at 50 uM relative to control; format: protein-complex assay; method in brief: as §1
[5] = Disruption of microtubule network in rat A10 cells incubated for 18 hrs by fluorescence microscopic analysis; format: cell-based
Method in brief: (§2)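 A-10 cells on glass coverslips exposed to a range of compound concentrations for 18 h. Cells fixed, microtubules stained with β-tubulin antibody, nuclei with DAPI, then viewed by fluorescence microscopy. Microtubule loss estimated visually, EC50 taken from dose-response curves, two independent experiments.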

[6] = test system: A10; assay: Disruption of microtubule network in rat A10 cells at 20 uM incubated for 18 hrs by fluorescence microscopic analysis; format: cell-based; method in brief: as §2
[7] = Cytotoxicity against human HPDE cells measured after 48 hrs by CellTiter 96 Aqueous One Solution Cell Proliferation Assay; format: toxicity, cell-based
[8] = test system: HCT-116; assay: Cytotoxicity against human HCT-116 cells measured after 48 hrs by CellTiter 96 Aqueous One Solution Cell Proliferation Assay; format: functional, cell-based; conditions: HCT-116, 48 h
[9] = test system: A10; assay: Disruption of microtubule network in rat A10 cells at 15 uM incubated for 18 hrs by fluorescence microscopic analysis; format: cell-based; method in brief: as §2
[10] = test system: MIA PaCa-2; assay: Cytotoxicity against human MIA PaCa-2 cells at 1.562 to 100 uM measured after 48 hrs by CellTiter 96 Aqueous One Solution Cell Proliferation Assay; format: functional, cell-based; conditions: dose 1.562-100 µM
[11] = test system: A10; assay: Disruption of microtubule network in rat A10 cells at 2.5 uM incubated for 18 hrs by fluorescence microscopic analysis; format: cell-based
Method in brief: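 Rat A-10 cells grown on glass coverslips, exposed 18 h to a range of compound concentrations (single-concentration image at 2.5 μM), then fixed. Microtubules stained by indirect immunofluorescence with β-tubulin antibody, nuclei with 4,6-diamidino-2-phenylindole. Interphase microtubule loss scored visually by fluorescence microscopy against vehicle control.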

Compound | IC50 [1] [µM] | IC50 [2] [µM] | inhibition [3] | inhibition [4] | EC50 [5] [µM] | Activity [6] | IC50 at 48 h [7] [µM] | IC50 [8] [µM] | Activity [9] | Activity [10] | Activity [11]
COc1cc(/C=C\c2ccc(B(O)O)cc2)cc(OC)c1OC | 10 | 0.48 | 6.4% | 77% | 4 | Active | > 50 | < 5 | – | – | –
COc1cc(/C=C\c2cccc(B(O)O)c2)cc(OC)c1OC | 27 | 0.85 | inactive | inactive | 9 | – | > 50 | < 5 | – | – | –
COc1cc(/C=C\c2cnc(OC)c(B(O)O)c2)cc(OC)c1OC | 30 | 0.39 | inactive | inactive | 9 | – | > 50 | < 5 | Active | – | –
COc1cc(/C=C\c2ccccc2B(O)O)cc(OC)c1OC | > 40 | > 2.5 | inactive | inactive | 51 | – | > 50 | < 5 | – | Active; Compound Showed Less Toxicity Than Hct-116 Cells | –
COc1ccc(/C=C\c2cc(OC)c(OC)c(OC)c2)cc1B(O)O | 1.5 | – | – | 99% | 0.058 | – | > 50 | – | – | – | –
COc1ccc(/C=C\c2cc(OC)c(OC)c(OC)c2)cc1O [COMBRETASTATIN A4] | – | – | – | – | < 0.025 | – | > 50 | – | – | – | –
COc1ccc(C(=O)c2cc(OC)c(OC)c(OC)c2)cc1B(O)O | 12 | 0.3 | 21% | 59% | 5 | – | > 50 | – | – | Active; Compound Showed Less Toxicity Than Hct-116 Cells | Active
COc1cc(C(=O)c2cnc(OC)c(B(O)O)c2)cc(OC)c1OC | > 40 | > 2.5 | inactive | inactive | > 50 | – | > 50 | – | – | – | –
COc1ccc(C(=O)c2cc(OC)c(OC)c(OC)c2)cc1O [PHENSTATIN] | 1 | – | 86% | inactive | – | – | > 50 | – | – | – | –
